Results as given in ChEMBL document CHEMBL1268915, “Optimization of a series of dipeptides with a P3 threonine residue as non-covalent inhibitors of the chymotrypsin-like activity of the human 20S proteasome” (Bioorg Med Chem Lett, 2010).
Active and inactive are the calls of the source. No cut-off for these calls is given here.

Molecular target: Prothrombin (Homo sapiens) (UniProt P00734)
Experiment: Inhibition of human thrombin at 100 uM
Conditions: not given

SMILES | inhibition
Cc1ccc(CNC(=O)[C@H](CCc2ccccc2)NC(=O)[C@H](CCc2ccccc2)NC(=O)Cc2cccc(Oc3ccccc3)c2)cc1 | Active
COc1ccc2c(c1)CC(C(=O)N[C@H](C(=O)N[C@@H](CCc1ccccc1)C(=O)NCc1ccc(C)cc1)[C@@H](C)O)CC2 (some centres not stated) | Active

Tested on: not listed separately
Experiment: Cytotoxicity against human Calu6 cells assessed as cellular ATP level after 72 hrs by luminescence-based ATPlite assay
Format: cell-based, Calu-6
Conditions: read-out: LC50
How it was run: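 Calu6 cells, 2000 per well, incubated with compound for 72 h. Viability read as cellular ATP by luminescence (ATPlite). Values are means of at least three independent experiments.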

SMILES | CC50 at 72 h [µM]
Cc1ccc(CNC(=O)[C@H](CCc2ccccc2)NC(=O)[C@H](CCc2ccccc2)NC(=O)Cc2cccc(Oc3ccccc3)c2)cc1 | > 25
COc1ccc2c(c1)CC(C(=O)N[C@H](C(=O)N[C@@H](CCc1ccccc1)C(=O)NCc1ccc(C)cc1)[C@@H](C)O)CC2 (some centres not stated) | 2.3

Species on record: Homo sapiens
Experiment: Inhibition of human chymotrypsin at 100 uM
Conditions: not given

SMILES | inhibition
Cc1ccc(CNC(=O)[C@H](CCc2ccccc2)NC(=O)[C@H](CCc2ccccc2)NC(=O)Cc2cccc(Oc3ccccc3)c2)cc1 | Active
COc1ccc2c(c1)CC(C(=O)N[C@H](C(=O)N[C@@H](CCc1ccccc1)C(=O)NCc1ccc(C)cc1)[C@@H](C)O)CC2 (some centres not stated) | Active

Tested on: not listed separately
Experiment: Inhibition of chymotrypsin-like activity of human 20s proteasome beta-1 subunit in human erythrocyte assessed as hydrolysis of Ac-WLA-AMC fluorogenic substrate
Conditions: not given

SMILES | IC50 [µM]
Cc1ccc(CNC(=O)[C@H](CCc2ccccc2)NC(=O)[C@H](CCc2ccccc2)NC(=O)Cc2cccc(Oc3ccccc3)c2)cc1 | > 20
COc1ccc2c(c1)CC(C(=O)N[C@H](C(=O)N[C@@H](CCc1ccccc1)C(=O)NCc1ccc(C)cc1)[C@@H](C)O)CC2 (some centres not stated) | > 20

Species on record: Homo sapiens
Experiment: Inhibition of human elastase at 100 uM
Conditions: not given

SMILES | inhibition
Cc1ccc(CNC(=O)[C@H](CCc2ccccc2)NC(=O)[C@H](CCc2ccccc2)NC(=O)Cc2cccc(Oc3ccccc3)c2)cc1 | Active
COc1ccc2c(c1)CC(C(=O)N[C@H](C(=O)N[C@@H](CCc1ccccc1)C(=O)NCc1ccc(C)cc1)[C@@H](C)O)CC2 (some centres not stated) | Active

Molecular target: Cathepsin B (Homo sapiens) (UniProt P07858)
Experiment: Inhibition of human cathepsin B at 100uM
Conditions: not given

SMILES | inhibition
Cc1ccc(CNC(=O)[C@H](CCc2ccccc2)NC(=O)[C@H](CCc2ccccc2)NC(=O)Cc2cccc(Oc3ccccc3)c2)cc1 | Active
COc1ccc2c(c1)CC(C(=O)N[C@H](C(=O)N[C@@H](CCc1ccccc1)C(=O)NCc1ccc(C)cc1)[C@@H](C)O)CC2 (some centres not stated) | Active

Molecular target: Trypsin (Homo sapiens) (UniProt P07477+P07478+P35030)
Experiment: Inhibition of human trypsin at 100 uM
Format: protein assay
Conditions: not given

SMILES | inhibition
Cc1ccc(CNC(=O)[C@H](CCc2ccccc2)NC(=O)[C@H](CCc2ccccc2)NC(=O)Cc2cccc(Oc3ccccc3)c2)cc1 | Active
COc1ccc2c(c1)CC(C(=O)N[C@H](C(=O)N[C@@H](CCc1ccccc1)C(=O)NCc1ccc(C)cc1)[C@@H](C)O)CC2 (some centres not stated) | Active

Molecular target: Tissue-type plasminogen activator (Homo sapiens) (UniProt P00750)
Sequence (P00750 36-562 limits assumed): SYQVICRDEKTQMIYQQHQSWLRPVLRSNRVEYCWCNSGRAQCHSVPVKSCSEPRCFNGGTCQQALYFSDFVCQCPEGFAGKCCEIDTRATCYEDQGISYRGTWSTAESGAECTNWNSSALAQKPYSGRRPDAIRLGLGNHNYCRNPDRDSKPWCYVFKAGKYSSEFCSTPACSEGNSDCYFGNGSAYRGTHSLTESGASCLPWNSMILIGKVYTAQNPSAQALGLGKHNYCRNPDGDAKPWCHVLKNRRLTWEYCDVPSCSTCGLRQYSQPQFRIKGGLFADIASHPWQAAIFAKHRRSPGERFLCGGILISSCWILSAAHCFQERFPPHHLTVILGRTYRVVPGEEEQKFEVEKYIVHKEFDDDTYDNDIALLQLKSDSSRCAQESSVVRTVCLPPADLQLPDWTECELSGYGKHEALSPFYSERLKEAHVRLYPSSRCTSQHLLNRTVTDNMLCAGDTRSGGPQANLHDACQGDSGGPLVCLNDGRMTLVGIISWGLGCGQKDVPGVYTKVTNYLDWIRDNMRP
Experiment: Inhibition of tissue plasminogen activator at 100 uM
Conditions: not given

SMILES | inhibition
Cc1ccc(CNC(=O)[C@H](CCc2ccccc2)NC(=O)[C@H](CCc2ccccc2)NC(=O)Cc2cccc(Oc3ccccc3)c2)cc1 | Active
COc1ccc2c(c1)CC(C(=O)N[C@H](C(=O)N[C@@H](CCc1ccccc1)C(=O)NCc1ccc(C)cc1)[C@@H](C)O)CC2 (some centres not stated) | Active

Molecular target: T1, Calpain-1 catalytic subunit (Homo sapiens) (UniProt P07384)
T1 sequence (whole entry): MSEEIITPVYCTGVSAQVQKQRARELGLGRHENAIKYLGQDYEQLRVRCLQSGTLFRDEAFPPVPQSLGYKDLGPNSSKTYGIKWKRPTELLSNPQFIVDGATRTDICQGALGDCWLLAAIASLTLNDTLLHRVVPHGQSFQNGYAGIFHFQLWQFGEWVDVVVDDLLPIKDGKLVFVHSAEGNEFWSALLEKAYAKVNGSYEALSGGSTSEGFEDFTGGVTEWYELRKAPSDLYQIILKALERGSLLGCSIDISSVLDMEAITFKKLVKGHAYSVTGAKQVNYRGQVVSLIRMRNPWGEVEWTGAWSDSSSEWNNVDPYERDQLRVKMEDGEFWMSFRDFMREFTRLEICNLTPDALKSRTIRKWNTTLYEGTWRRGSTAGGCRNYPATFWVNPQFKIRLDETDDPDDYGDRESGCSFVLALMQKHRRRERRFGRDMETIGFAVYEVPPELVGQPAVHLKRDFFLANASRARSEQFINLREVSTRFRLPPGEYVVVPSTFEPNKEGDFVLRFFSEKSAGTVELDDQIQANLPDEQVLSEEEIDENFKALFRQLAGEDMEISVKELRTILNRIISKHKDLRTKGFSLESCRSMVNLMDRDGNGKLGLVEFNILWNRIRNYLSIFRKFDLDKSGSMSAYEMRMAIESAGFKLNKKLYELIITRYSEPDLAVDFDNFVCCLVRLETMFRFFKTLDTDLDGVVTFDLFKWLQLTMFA
Experiment: Inhibition of human calpain 1 at 100 uM
Conditions: not given

SMILES | inhibition
Cc1ccc(CNC(=O)[C@H](CCc2ccccc2)NC(=O)[C@H](CCc2ccccc2)NC(=O)Cc2cccc(Oc3ccccc3)c2)cc1 | Active
COc1ccc2c(c1)CC(C(=O)N[C@H](C(=O)N[C@@H](CCc1ccccc1)C(=O)NCc1ccc(C)cc1)[C@@H](C)O)CC2 (some centres not stated) | Active

Tested on: not listed separately
Experiment: (§1) Inhibition of TNF-alpha-induced NF-kappaB activation in human HEK293 cells after 3 hrs by luciferase reporter gene assay
Format: cell-based
Conditions: HEK293, 3 h
How it was run: (§2)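 NF-κB-luciferase reporter in HEK293 cells (10,000 per well). Cells were pre-incubated with compound for 1 h, then stimulated with 10 ng/ml TNF-α for 3 h with compound still present. IC50 and percentage inhibition were reported as means of at least three independent experiments.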

SMILES | IC50 [µM]
Cc1ccc(CNC(=O)[C@H](CCc2ccccc2)NC(=O)[C@H](CCc2ccccc2)NC(=O)Cc2cccc(Oc3ccccc3)c2)cc1 | > 50
COc1ccc2c(c1)CC(C(=O)N[C@H](C(=O)N[C@@H](CCc1ccccc1)C(=O)NCc1ccc(C)cc1)[C@@H](C)O)CC2 (some centres not stated) | 0.095

Tested on: HEK293
Experiment: as §1
Format: cell-based
Set-up: concentration or dose not given beside the values
Conditions: dose or concentration not given here
How it was run: as §2

SMILES | inhibition [%]
Cc1ccc(CNC(=O)[C@H](CCc2ccccc2)NC(=O)[C@H](CCc2ccccc2)NC(=O)Cc2cccc(Oc3ccccc3)c2)cc1 | 28
COc1ccc2c(c1)CC(C(=O)N[C@H](C(=O)N[C@@H](CCc1ccccc1)C(=O)NCc1ccc(C)cc1)[C@@H](C)O)CC2 (some centres not stated) | 89

Molecular target: T2, Coagulation factor XII (Homo sapiens) (UniProt P00748)
T2 sequence (whole entry): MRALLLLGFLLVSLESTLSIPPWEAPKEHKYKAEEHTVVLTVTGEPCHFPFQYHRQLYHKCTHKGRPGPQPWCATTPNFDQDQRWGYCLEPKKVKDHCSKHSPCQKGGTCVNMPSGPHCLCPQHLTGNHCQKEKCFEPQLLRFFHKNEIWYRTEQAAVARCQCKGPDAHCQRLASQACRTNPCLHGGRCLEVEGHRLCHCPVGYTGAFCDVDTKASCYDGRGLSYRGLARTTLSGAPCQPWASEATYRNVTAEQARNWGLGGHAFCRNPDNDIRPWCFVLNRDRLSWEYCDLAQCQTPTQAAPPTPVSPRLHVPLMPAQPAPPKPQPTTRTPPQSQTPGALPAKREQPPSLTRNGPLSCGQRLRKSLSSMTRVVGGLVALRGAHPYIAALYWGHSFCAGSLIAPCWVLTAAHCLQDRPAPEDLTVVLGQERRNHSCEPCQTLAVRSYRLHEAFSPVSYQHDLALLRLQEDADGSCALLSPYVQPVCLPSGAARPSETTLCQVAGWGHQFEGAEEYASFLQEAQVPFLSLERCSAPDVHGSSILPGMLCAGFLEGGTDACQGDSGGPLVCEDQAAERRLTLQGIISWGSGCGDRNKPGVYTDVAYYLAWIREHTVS
Experiment: Inhibition of human coagulation factor beta 12a at 100 uM
Conditions: not given

SMILES | inhibition
Cc1ccc(CNC(=O)[C@H](CCc2ccccc2)NC(=O)[C@H](CCc2ccccc2)NC(=O)Cc2cccc(Oc3ccccc3)c2)cc1 | Active
COc1ccc2c(c1)CC(C(=O)N[C@H](C(=O)N[C@@H](CCc1ccccc1)C(=O)NCc1ccc(C)cc1)[C@@H](C)O)CC2 (some centres not stated) | Active

Molecular target: Plasminogen (Homo sapiens) (UniProt P00747)
Sequence (P00747 97-580 limits assumed): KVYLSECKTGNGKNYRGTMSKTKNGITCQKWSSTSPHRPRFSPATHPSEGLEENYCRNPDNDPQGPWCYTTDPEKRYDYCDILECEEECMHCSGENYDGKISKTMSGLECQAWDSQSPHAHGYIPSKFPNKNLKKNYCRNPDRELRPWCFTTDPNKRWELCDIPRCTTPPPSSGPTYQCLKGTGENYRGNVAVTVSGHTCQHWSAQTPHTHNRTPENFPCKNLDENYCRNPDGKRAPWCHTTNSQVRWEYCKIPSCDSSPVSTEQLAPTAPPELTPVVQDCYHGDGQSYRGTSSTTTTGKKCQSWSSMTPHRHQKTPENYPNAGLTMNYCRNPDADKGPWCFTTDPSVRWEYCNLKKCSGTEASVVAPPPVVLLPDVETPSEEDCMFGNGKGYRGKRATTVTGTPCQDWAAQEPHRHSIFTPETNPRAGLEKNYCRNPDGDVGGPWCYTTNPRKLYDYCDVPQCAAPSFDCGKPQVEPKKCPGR
Sequence (P00747 581-810 limits assumed): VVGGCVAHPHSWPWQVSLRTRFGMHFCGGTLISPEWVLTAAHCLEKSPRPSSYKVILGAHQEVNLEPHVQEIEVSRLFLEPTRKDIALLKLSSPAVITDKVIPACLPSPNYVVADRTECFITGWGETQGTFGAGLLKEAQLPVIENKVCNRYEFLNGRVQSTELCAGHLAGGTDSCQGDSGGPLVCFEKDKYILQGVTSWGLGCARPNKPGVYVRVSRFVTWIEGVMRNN
Experiment: Inhibition of human plasmin at 100 uM
Conditions: not given

SMILES | inhibition
Cc1ccc(CNC(=O)[C@H](CCc2ccccc2)NC(=O)[C@H](CCc2ccccc2)NC(=O)Cc2cccc(Oc3ccccc3)c2)cc1 | Active
COc1ccc2c(c1)CC(C(=O)N[C@H](C(=O)N[C@@H](CCc1ccccc1)C(=O)NCc1ccc(C)cc1)[C@@H](C)O)CC2 (some centres not stated) | Active

Molecular target: Procathepsin L (Homo sapiens) (UniProt P07711)
Sequence (P07711 114-333 limits assumed): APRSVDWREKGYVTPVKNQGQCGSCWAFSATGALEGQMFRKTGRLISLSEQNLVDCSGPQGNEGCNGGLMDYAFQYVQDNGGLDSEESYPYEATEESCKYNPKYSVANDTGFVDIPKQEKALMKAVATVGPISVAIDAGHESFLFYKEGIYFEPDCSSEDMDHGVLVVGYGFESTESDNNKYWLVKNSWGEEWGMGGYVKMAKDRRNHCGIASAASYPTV
Experiment: Inhibition of human cathepsin L at 100uM
Conditions: not given

SMILES | inhibition
Cc1ccc(CNC(=O)[C@H](CCc2ccccc2)NC(=O)[C@H](CCc2ccccc2)NC(=O)Cc2cccc(Oc3ccccc3)c2)cc1 | Active
COc1ccc2c(c1)CC(C(=O)N[C@H](C(=O)N[C@@H](CCc1ccccc1)C(=O)NCc1ccc(C)cc1)[C@@H](C)O)CC2 (some centres not stated) | Active

Tested on: not listed separately
Experiment: Inhibition of chymotrypsin-like activity of human 20s proteasome beta2 subunit in human erythrocyte assessed as hydrolysis of Ac-WLA-AMC fluorogenic substrate
Conditions: not given

SMILES | IC50 [µM]
Cc1ccc(CNC(=O)[C@H](CCc2ccccc2)NC(=O)[C@H](CCc2ccccc2)NC(=O)Cc2cccc(Oc3ccccc3)c2)cc1 | > 20
COc1ccc2c(c1)CC(C(=O)N[C@H](C(=O)N[C@@H](CCc1ccccc1)C(=O)NCc1ccc(C)cc1)[C@@H](C)O)CC2 (some centres not stated) | > 20

Tested on: not listed separately
Experiment: Inhibition of chymotrypsin-like activity of human 20s proteasome beta5 subunit in human erythrocyte assessed as hydrolysis of Ac-WLA-AMC fluorogenic substrate
Conditions: not given

SMILES | IC50 [µM]
Cc1ccc(CNC(=O)[C@H](CCc2ccccc2)NC(=O)[C@H](CCc2ccccc2)NC(=O)Cc2cccc(Oc3ccccc3)c2)cc1 | 1.1
COc1ccc2c(c1)CC(C(=O)N[C@H](C(=O)N[C@@H](CCc1ccccc1)C(=O)NCc1ccc(C)cc1)[C@@H](C)O)CC2 (some centres not stated) | 0.02
